The target of data set [1] is T1, Prostaglandin E synthase (Homo sapiens) (UniProt O14684).
T1 sequence (whole entry): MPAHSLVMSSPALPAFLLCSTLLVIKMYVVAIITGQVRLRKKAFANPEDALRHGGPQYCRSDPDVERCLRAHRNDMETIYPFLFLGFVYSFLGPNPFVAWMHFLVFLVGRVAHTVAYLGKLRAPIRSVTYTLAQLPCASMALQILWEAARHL
The data set can be described thus: Inhibition of PGES-1 in human A549 cell microsomes using PGH2 as substrate assessed as remaining enzyme activity of interleukin-1beta-stimulated PGE2 production at 10 uM incubated for 15 mins post interleukin-1beta challenge for 72 hrs by RP-HPLC analysis. The gist of the method: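 Microsomes from A549 cells stimulated with 2 ng/mL IL-1β for 72 h (pellet after 10,000 × g then 174,000 × g spins), diluted in 0.1 M potassium phosphate pH 7.4 with 2.5 mM glutathione. Compound at 10 µM preincubated 15 min at 4 °C, then 20 µM PGH2 added for 1 min at 4 °C. Stopped with FeCl2/citric acid containing 11β-PGE2 internal standard. PGE2 isolated by solid-phase extraction and quantified by RP-HPLC. Activity given as % of uninhibited control, mean ± S.E.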

The target in a further data set is T2, Prostaglandin E synthase (Homo sapiens, UniProt O14684).
T2 sequence (O14684 whole entry): T1 sequence (whole entry)
Kind of data set: Inhibition of PGES-1 in human A549 cell microsomes using PGH2 as substrate assessed as suppression of interleukin-1beta-stimulated PGE2 production incubated for 15 mins post interleukin-1beta challenge for 72 hrs by RP-HPLC analysis. The method, boiled down: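 Enzyme source was A549 microsomes after 72 h IL-1β (2 ng/mL) stimulation, in 0.1 M potassium phosphate pH 7.4 with 2.5 mM GSH. Compounds preincubated 15 min at 4 °C over a concentration range, then 20 µM PGH2 added for 1 min at 4 °C. Reaction stopped, PGE2 recovered by solid-phase extraction and measured by RP-HPLC against 11β-PGE2.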

In data set [2] the test system is RAW264.7. Kind of data set: Cytotoxicity against mouse RAW264.7 cells assessed as cell viability at 1 to 10 uM after 24 hrs in presence of LPS by MTT assay. In kind it is cell-based. The settings on record: raw264.7, 24 h. The gist of the method: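 RAW 264.7 macrophages treated with compounds at 1 or 10 µM in the presence of LPS for 24 h; viability read by MTT assay. Experiments run at least twice.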

Data set [3] relates to RAW264.7. Kind of data set: Suppression of PGE2 production in LPS-induced mouse RAW264.7 cells after 24 hrs by enzyme immunoassay. Particulars: RAW264.7, 24 h. In kind it is functional, cell-based. The gist of the method: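 RAW 264.7 cells stimulated with LPS and treated with compound for 24 h, first screened at 1 or 10 µM. Compounds giving >50% suppression went on to IC50 determination. PGE2 in medium measured by EIA. NS398 at 3 µM served as positive control. Runs done at least twice.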

Data set [4] addresses T1, Prostaglandin E synthase (Homo sapiens). The data set can be described thus: Potency index, ratio of IC50 for MK-886 to IC50 for test compound for inhibition of PGES-1 in human A549 cell microsomes. In kind it is cell-based.
For data set [5], the system named is RAW264.7. Kind of data set: Potency index, ratio of IC50 for NS398 to IC50 for test compound for suppression of PGE2 production in LPS-induced mouse RAW264.7 cells. In kind it is functional.
Data set [6] deals with RAW264.7. Kind of data set: Suppression of NO production in LPS-induced mouse RAW264.7 cells by Griess assay. In kind it is functional, cell-based. The gist of the method: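 LPS (10 ng/mL)-stimulated RAW 264.7 cells co-incubated with compound at 0.1–10 nM. Nitrite in supernatant read with Griess reagent. Means ± SD of three samples; ANOVA with Dunnett's test.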
(Griess reagent forms a coloured azo dye with nitrite.)

The text below walks through data of ChEMBL document CHEMBL3745660, “Hit-to-lead optimization of phenylsulfonyl hydrazides for a potent suppressor of PGE2 production: Synthesis, biological activity, and molecular docking study” (Bioorg Med Chem Lett, 2016).

On to `O=C(Oc1ccccc1)N(Nc1ccccc1)S(=O)(=O)c1ccccc1`, for which, in data set [1], the Activity came out at 63.6%. Further, the IC50 at Prostaglandin E synthase is > 10000 nM.

Consider `COc1ccc(S(=O)(=O)N(Nc2ccccc2)C(=O)Oc2ccccc2)cc1`, for which the Cytotoxic concentration in the data set with RAW264.7 [2] is > 10 µM. In the data set with RAW264.7 [3], this molecule showed an IC50 of 4430 nM.

Consider `Cc1cc(C)c(S(=O)(=O)N(Nc2ccccc2)C(=O)Oc2ccc(OCc3ccccc3)cc2)c(C)c1`, for which, in the data set on RAW264.7 [2], the Cytotoxic concentration was > 1 µM. This molecule displayed an IC50 with RAW264.7 [3] of 81.5 nM.

Take `COc1ccc(OC(=O)N(Nc2ccccc2)S(=O)(=O)c2ccccc2)cc1`: the Cytotoxic concentration in the data set with RAW264.7 [2] is > 10 µM. In the data set on RAW264.7 [3], this molecule showed an IC50 of 584 nM.

Consider `Cc1ccc(OC(=O)N(Nc2ccccc2)S(=O)(=O)c2ccccc2)cc1`, for which, in the data set on RAW264.7 [2], the Cytotoxic concentration was > 10 µM. The molecule also yielded an IC50 in the data set with RAW264.7 [3] of 1020 nM.

With `COc1ccc(OC(=O)N(Nc2ccccc2)S(=O)(=O)c2ccc(OC)cc2)cc1`, the Cytotoxic concentration in the data set with RAW264.7 [2] was > 10 µM. Moreover, inhibition in the data set on RAW264.7 [3] was half-maximal at 490 nM (IC50).

In the case of `CC(C)(C)c1ccc(S(=O)(=O)N(Nc2ccccc2)C(=O)Oc2ccc(OCc3ccccc3)cc2)cc1`, in data set [1], the Activity amounted to 79.9%. Besides, in the data set with RAW264.7 [2], the Cytotoxic concentration was > 1 µM. In addition, the IC50 was 56.9 nM in the data set on RAW264.7 [3] and > 10000 nM on Prostaglandin E synthase.

For the molecule `COc1ccccc1OC(=O)N(Nc1ccccc1)S(=O)(=O)c1ccc(C)cc1`, the Activity in data set [1] was found to be 55.7%. In addition, the Cytotoxic concentration in the data set with RAW264.7 [2] was > 10 µM. In addition, the IC50 is 34.1 nM in the data set with RAW264.7 [3] and > 10000 nM on Prostaglandin E synthase.

Regarding `CC(C)c1ccc2c(c1)c(SC(C)(C)C)c(CC(C)(C)C(=O)O)n2Cc1ccc(Cl)cc1`, the Activity in data set [1] was determined as 16.3%.

For the molecule `CCOc1ccc(OC(=O)N(Nc2ccccc2)S(=O)(=O)c2ccc(OC)cc2)cc1`, the Activity in data set [1] is 62.5%. Further, in the data set on RAW264.7 [2], the Cytotoxic concentration was > 10 µM. The IC50 was 20.5 nM with RAW264.7 [3] and > 10000 nM at Prostaglandin E synthase.

Consider `O=C(Oc1ccc(OCc2ccccc2)cc1)N(Nc1ccccc1)S(=O)(=O)c1ccc(-c2ccccc2)cc1`, for which the Cytotoxic concentration with RAW264.7 [2] was > 1 µM. The molecule further gave an IC50 in the data set on RAW264.7 [3] of 93 nM.

Consider `CCc1ccc(OC(=O)N(Nc2ccccc2)S(=O)(=O)c2ccc(OC)cc2)cc1`, for which the Activity in data set [1] was 63.6%. In the data set on RAW264.7 [2], the Cytotoxic concentration was > 10 µM. For the same molecule, the figures for the IC50 with RAW264.7 [3] and on Prostaglandin E synthase were 28.5 nM and > 10000 nM, respectively.

For `COc1ccc(S(=O)(=O)N(Nc2ccccc2)C(=O)Oc2ccccc2OC)cc1`, in the data set on RAW264.7 [2], the Cytotoxic concentration is > 10 µM. The molecule further had an IC50 in the data set on RAW264.7 [3] of 165 nM.

`COc1ccc(S(=O)(=O)N(Nc2ccccc2)C(=O)Oc2ccc(Oc3ccccc3)cc2)cc1`: in data set [1], the Activity was determined as 37.1%. In addition, the Cytotoxic concentration in the data set on RAW264.7 [2] was > 10 µM. Also, the IC50 in the data set with RAW264.7 [3] turned out to be 17.1 nM; on Prostaglandin E synthase it was 6600 nM.

On to `COc1ccc(S(=O)(=O)N(Nc2ccccc2)C(=O)Oc2ccc3c(c2)CCC3)cc1`, for which the Activity in data set [1] is 18.5%. Moreover, the Ratio IC50 was 30 in data set [4] and 1.5 in the data set with RAW264.7 [5]. Moreover, the Cytotoxic concentration in the data set with RAW264.7 [2] is > 10 µM. The IC50 came out at 4.5 nM in the data set on RAW264.7 [3], 6.9 nM in the data set on RAW264.7 [6] and 70 nM on Prostaglandin E synthase.

On to `Cc1ccc(S(=O)(=O)N(Nc2ccccc2)C(=O)Oc2ccc(OCc3ccccc3)cc2)cc1`, for which the Activity in data set [1] came to 81.2%. For the same molecule, the Cytotoxic concentration result in the data set on RAW264.7 [2] is given as “>= 10 uM”. In addition, the IC50 was 32.6 nM in the data set on RAW264.7 [3] and > 10000 nM on Prostaglandin E synthase.

`Cc1ccc(OC(=O)N(Nc2ccccc2)S(=O)(=O)c2ccc(C)cc2)cc1`: the Activity in data set [1] came to 41.3%. Moreover, the Cytotoxic concentration in the data set on RAW264.7 [2] is > 10 µM. Also, the half-inhibitory concentration (IC50) was 1010 nM in the data set on RAW264.7 [3] and 6100 nM at Prostaglandin E synthase.

Take `Cc1ccc(S(=O)(=O)N(Nc2ccccc2)C(=O)Oc2ccccc2)cc1`: the Cytotoxic concentration in the data set with RAW264.7 [2] was > 10 µM. Further, 5720 nM corresponded to half-maximal inhibition with RAW264.7 [3] (IC50).

In the case of `Cc1cc(C)c(S(=O)(=O)N(Nc2ccccc2)C(=O)Oc2ccc(Oc3ccccc3)cc2)c(C)c1`, the Cytotoxic concentration in the data set with RAW264.7 [2] is > 1 µM. In the data set with RAW264.7 [3], this molecule showed an IC50 of 177 nM.

For the molecule `COc1ccc(S(=O)(=O)N(Nc2ccccc2)C(=O)Oc2ccc(OCc3ccccc3)cc2)cc1`, the Activity in data set [1] was 62.6%. Also, the Cytotoxic concentration entry in the data set on RAW264.7 [2] is given as “>= 10 uM”. For the same molecule, the IC50 in the data set with RAW264.7 [3] is 50 nM; at Prostaglandin E synthase, > 10000 nM.

As for `CCCc1ccc(S(=O)(=O)N(Nc2ccccc2)C(=O)Oc2ccc(Oc3ccccc3)cc2)cc1`, the Cytotoxic concentration in the data set with RAW264.7 [2] is > 1 µM. In addition, the IC50 in the data set on RAW264.7 [3] amounted to 134 nM.

Turning to `O=C(Oc1ccc(Oc2ccccc2)cc1)N(Nc1ccccc1)S(=O)(=O)c1ccc(-c2ccccc2)cc1`, in the data set on RAW264.7 [2], the Cytotoxic concentration was > 1 µM. The molecule also displayed an IC50 with RAW264.7 [3] of 161 nM.

In general, IC50 refers to the concentration that inhibits the measured activity by half.
